# TRAIL sens C8 – caspase-8 TRAIL sensitization. NB7+C8 cells + TRAIL, ATPlite viability luminescence. inhibition (viability loss, TRAIL sensitization), % at 10 µM. 1% of 360,000 active;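 active = compounds causing at least 50% loss of cell viability in the single-dose screen, relative to plate controls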
# PPC-1+TRAIL kill – PPC-1 cancer cell killing with TRAIL present; 0.41% of 220,000 active; PPC-1 cells + TRAIL, ATPLite viability luminescence; cell killing (% activity), % at 4 µM or 5 µM;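 active = cell killing above 50% in the first pass at 4 µM, then a duplicate retest at 5 µM averaging 50% or more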;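 note: plate controls were cells with TRAIL plus DMSO for no effect and medium-only wells lacking cells for full effect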
# Platelet DG rel – platelet dense granule release activity; AID 1663; inhibition, %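 (compounds screened at 7.5 µM in platelet-rich plasma)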; human platelet-rich plasma, SFLLRN dense granule ATP release, luminescence; 0.22% of 300,000 active;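 active = mean replicate score, as percent of positive control, at or above 50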
# FLuc act counter – affects firefly luciferase, flagging false hits in luciferase stimulation screens; ATPlite luciferase biochemical, luminescence, 10 min; 0 = ATP-free wells, 1 = DMSO control; activation factor at 10 µM; 200,000 tested, under 10 active;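 active = luciferase activation factor, scaled between plate controls, of at least 2 with compound at 10 µM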
# Target sequence (P08659 whole entry, looked up): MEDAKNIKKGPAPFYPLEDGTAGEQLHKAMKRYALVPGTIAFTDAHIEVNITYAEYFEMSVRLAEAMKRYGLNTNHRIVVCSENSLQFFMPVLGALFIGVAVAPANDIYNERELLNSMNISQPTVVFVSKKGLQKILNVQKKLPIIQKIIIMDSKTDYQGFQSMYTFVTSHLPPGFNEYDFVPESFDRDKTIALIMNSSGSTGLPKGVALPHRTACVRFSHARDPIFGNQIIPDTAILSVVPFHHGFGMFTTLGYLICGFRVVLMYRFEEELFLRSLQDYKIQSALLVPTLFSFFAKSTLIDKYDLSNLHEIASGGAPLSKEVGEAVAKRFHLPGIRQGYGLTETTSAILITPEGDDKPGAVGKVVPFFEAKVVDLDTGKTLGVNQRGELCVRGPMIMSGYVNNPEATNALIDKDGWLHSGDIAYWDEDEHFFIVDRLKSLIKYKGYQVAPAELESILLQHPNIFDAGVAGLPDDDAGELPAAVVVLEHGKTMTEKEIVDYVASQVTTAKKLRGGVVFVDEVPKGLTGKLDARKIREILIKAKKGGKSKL
#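 Assay system: Luciferase/luciferin detection reagent, cell-free biochemical luciferase assay / Also added: ATP substrate / Schedule: 10 min at ambient temperature / Measured by: luminescence measurement of luciferase light output / Benchmarks: low control with PBS replacing ATP, high control enzyme plus ATP without compound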
# FLuc inhib CS – inhibits firefly luciferase, flagging false hits in luciferase inhibition screens | inhibition, % at 10 µM | AID 1006 | 1.5% of 200,000 active | ATPLite firefly luciferase biochemical luminescence, 10 min | P08659;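 active = inhibition above about 50% when tested at 10 µM, limit read from the data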
# Starred values were filed as active, the others as inactive; . = not tested or not shown. An excerpt weighted towards active compounds, which were near 1.6% of everything screened.
SMILES,TRAIL sens C8,PPC-1+TRAIL kill,Platelet DG rel,FLuc act counter,FLuc inhib CS
COc1ccc(S(=O)(=O)N(C)CC(=O)Nc2ccc3c(c2)OCO3)cc1,2.1,-4.9,-5.7,1,0.1
CC(=O)NCCNc1nc2cc(-c3ccc(C(=O)N4CCN(C)CC4)cc3)sc2c(=O)n1C,11.3,.,.,.,.
COc1cc(-c2coc3c(C(=O)NCc4cccc(Cl)c4)cccc23)ccc1O,16.6,.,.,.,.
COc1ccc2nc(NNC(=O)c3cc(=O)c4ccccc4o3)sc2c1,48.0*,15.5,3.3,0.3,69.0*
CC(C)(C)n1nnnc1C(c1cc2ccccc2o1)N1CCN(C(=O)OCc2ccccc2)CC1 (stereo not drawn),2.3,.,.,.,.
Cn1c(=O)c2c(SCC(=O)Nc3ccccc3F)nc(-c3ccccc3F)nc2n(C)c1=O,10.3,.,-6.0,.,.
CC(=O)NC(c1ccccc1)c1nc(-c2ccc3ccccc3c2)cs1 (stereo not drawn),-2.8,.,.,.,.
COC(=O)C1C(=O)c2c([nH]c(C(=O)OC3CCCCCC3)c2C)CC1C (stereo not drawn),1.1,-6.0,0.8,0.9,5.3
c1ccc2c(c1)COc1c3cc4c(cc3nn1-2)OCO4,58.7*,.,.,.,.
CCCCCNC(=O)C1C(=O)Nc2ccccc2C(=O)N1c1c(C)cccc1C (stereo not drawn),8.3,.,.,.,.
O=[N+]([O-])c1cc(S(=O)(=O)N2CCCCCC2)ccc1Cl,-3.9,56.3*,.,1.1,-8.2
NS(=O)(=O)c1ccc2nc(NC(=O)c3ccncc3)sc2c1,23.7,25.4,10.4,0.4,63.6*
CC(=O)N1C(C(=O)O)Cc2c([nH]c3ccccc23)C1(C)C (stereo not drawn),-14.7,.,-12.4,.,.
CCCc1ccc(C(=O)/C=C/N(C)C)cc1,12.5,27.4,-17.3,0.3,74.1*
Nc1ccc2nn(-c3ccccc3)nc2c1,22.1,21.4,.,0.4,60.4*
COC(=O)N1CCCCC1c1cc(C(=O)NCc2cccnc2)no1 (stereo not drawn),-15.6,.,.,.,.
Cc1ccc(C(=O)ONc2ccc(N=NC(=O)c3ccccc3O)cc2)cc1,31.8,28.3,1.4,0.7,31.5
O=C(Nc1cccc(-c2ccc(N3CCCCC3)nn2)c1)c1ccc(Br)o1,78.4*,.,16.9,.,.
Cc1ccc(C(=O)Nc2cccc(C(=O)N3CCOCC3)c2)cc1,3.3,-17.4,-0.4,0.9,7.7
CCCCc1c(-c2ccc(F)cc2)ncn1CCc1ccccc1OC,26.4,.,.,.,.
C/C(=N\NC(=O)c1cccc(O)c1)c1cccc(NC(=O)c2ccc(F)cc2)c1,56.9*,.,8.6,.,.
CCNC(=O)C[C@@H]1C=C[C@@H](NS(=O)(=O)c2ccc(F)cc2)[C@@H](CO)O1,0.7,.,.,.,.
COc1ccc(C(=O)n2c(N)nc3ccccc32)cc1OC,6.9,.,1.7,.,.
Cc1nn(-c2ccccc2)c(Cl)c1/C=N/NC(=O)c1ccco1,28.8,20.1,-3.4,0.4,57.5*
Cn1c(N=NC(=O)c2ccccc2)c(O)c2ccccc21,60.4*,44.4,-5.3,0.1,86.3*
SMILES,TRAIL sens C8,PPC-1+TRAIL kill,Platelet DG rel,FLuc act counter,FLuc inhib CS
CCc1ccc(C(=O)O)cc1,2.4,13.6,-3.3,.,.
Cc1csc(CN(C)C(=O)CC2C(=O)NCCN2Cc2ccccc2C)n1 (stereo not drawn),-22.6,.,.,.,.
Cc1ccccc1Nc1nnc(SCC2CCCCO2)s1 (stereo not drawn),41.4,39.8,-0.5,0.4,60.3*
CC(C)C[C@@H](CN1CCCC1CN1C(=S)NC[C@@H]1Cc1ccc(O)cc1)N1C[C@H](Cc2ccc(O)cc2)N(CC2CCCCCC2)C1=S (stereo partly drawn),53.2*,.,.,.,.
COc1ccc(NS(=O)(=O)c2ccc(N/N=C(\C)c3ccncc3)c([N+](=O)[O-])c2)cc1,30.8,54.5*,2.0,1,0.7
CCOC(=O)C1(C)CCN1C(=O)c1cccc(Cl)c1 (stereo not drawn),-1.1,.,.,.,.
c1ccc2c(C3=NNC(=NC4CC4)SC3)c[nH]c2c1,33.8,18.9,55.9*,0.5,52.7*
Cc1ccc2c(c1)c1nc3ccccc3nc1n2C,1.8,.,8.7,.,.
O=C(Sc1cccc2cccnc12)c1ccc(F)cc1,.,57.9*,.,1,-3.6
COc1ccc2nc(C)cc(N/N=C/c3ccccc3)c2c1,52.8*,.,.,.,.
CCOC(=O)[C@]12CCCC=C1N(Cc1ccco1)C(=O)[C@H](CC(=O)NCc1cccc(C(F)(F)F)c1)C2,0.4,.,.,.,.
CSC(=Nc1ccccc1)N=C(SCc1ccccc1)N(C)C,90.9*,.,.,.,.
O=C1CCCN1CCCNc1nc(NCc2ccccc2)nc2ccsc12,1.1,.,.,.,.

# Screening data from PubChem BioAssay.
